Assay results: ChEMBL document CHEMBL3044558, “Structure-activity relationship development of dihaloaryl triazole compounds as insecticides and acaricides. 1. Phenyl thiophen-2-yl triazoles” (2007)
In brackets after ≈: the same amount, converted by molar mass. Activity calls are given as the source filed them. No cut-off for these calls is given here.

Legend:
[1] = tested on: Spodoptera exigua; assay: Insecticidal activity against Spodoptera exigua second-instar larvae feeded on 400 ppm compound treated lepidopteran diet assessed as insect mortality measured 5 days post compound treatment under green house conditions; assay type: functional; conditions: at 400 ppm
[2] = tested on: Bemisia tabaci
[3] = tested on: Trichoplusia ni
[4] = tested on: Heliothis virescens
[5] = tested on: Tetranychus urticae
[6] = tested on: Aphis gossypii
[7] = tested on: Heliothis virescens; assay: Insecticidal activity against Heliothis virescens (tobacco budworm) second-instar larvae infested on 400 ppm compound pre-treated cotton cotyledon disk assessed as insect mortality measured 5 days post compound treatment under green house conditions; assay type: functional
[8] = tested on: Tetranychus urticae; assay: Insecticidal activity against female Tetranychus urticae (two-spotted spider mite) infested cotton leaf disks followed by 2.5 ppm compound spraying after oviposit assessed as insect mortality measured after 6 days post compound application under green house conditions; assay type: functional; conditions: foliar, 144 h
[9] = tested on: Spodoptera exigua
[10] = tested on: Trichoplusia ni; assay: Insecticidal activity against Trichoplusia ni (cabbage looper) second-instar larvae infested on compound pre-treated cabbage leaf disk assessed as insect mortality measured 5 days post compound treatment under green house conditions; assay type: functional; conditions: for LC50: Trichoplusia ni, foliar
How it was run: (§1)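 Leaf disks treated, air-dried and placed singly in cups. Cotton cotyledon disks each get one second-instar tobacco budworm larva; cabbage leaf disks each get one second-instar cabbage looper larva. Cups are capped and held in a growth chamber at 25 °C, 50-55% RH, 14 h light/10 h dark for 5 days.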

[11] = tested on: Trichoplusia ni; assay: Insecticidal activity against Trichoplusia ni (cabbage looper) second-instar larvae infested on 400 ppm compound pre-treated cabbage leaf disk assessed as insect mortality measured 5 days post compound treatment under green house conditions; assay type: functional; conditions: at 400 ppm
[12] = tested on: Spodoptera exigua; assay: Insecticidal activity against Spodoptera exigua second-instar larvae feeded on compound treated lepidopteran diet assessed as insect mortality measured 5 days post compound treatment under green house conditions; assay type: functional; conditions: for LC50: Spodoptera exigua, 120 h
[13] = tested on: Heliothis virescens; assay: Insecticidal activity against Heliothis virescens (tobacco budworm) second-instar larvae infested on compound pre-treated cotton cotyledon disk assessed as insect mortality measured 5 days post compound treatment under green house conditions; assay type: functional; conditions: Heliothis virescens; how it was run: as §1
[14] = tested on: Myzus persicae; assay: Insecticidal activity against Myzus persicae (green peach aphid) assessed as insect mortality at 50 ppm; assay type: functional
[15] = tested on: Aphis gossypii; assay: Insecticidal activity against Aphis gossypii (cotton aphid) infested one week old Crookneck squash plants assessed as insect mortality at 5 ppm measured after 3 days post compound application under green house conditions; assay type: functional; conditions: 72 h
[16] = tested on: Aphis gossypii; assay: Insecticidal activity against Aphis gossypii (cotton aphid) infested one week old Crookneck squash plants assessed as insect mortality at 50 ppm measured after 3 days post compound application under green house conditions; assay type: functional; conditions: 72 h
[17] = tested on: Bemisia tabaci; assay: Insecticidal activity against Bemisia tabaci (sweet potato whitefly) second-instar larvae infested five weeks old cotton plants followed by compound 250 ppm compound spraying after insect oviposit assessed as insect mortality measured 13 days post compound treatment under green house conditions; assay type: functional
[18] = tested on: Aphis gossypii; assay: Insecticidal activity against Aphis gossypii (cotton aphid) infested one week old Crookneck squash plants assessed as insect mortality measured after 3 days post compound application under green house conditions; assay type: functional; conditions: for LC50: Aphis gossypii, 72 h

Cn1nc(-c2c(F)cccc2Cl)nc1-c1cc(Br)c(-c2cccc(C(F)(F)F)c2)s1
mortality [1]: <50% | mortality [2]: inactive | mortality [3]: inactive | mortality [4]: inactive | mortality [5]: inactive | mortality [6]: inactive

Cc1ccc(-c2cc(Cl)c(-c3nc(-c4c(F)cccc4F)nn3C)s2)cc1
mortality [7]: 80% | mortality at 2.5 ppm [8]: 90% | mortality [2]: inactive | mortality [3]: inactive | mortality [9]: inactive | mortality [6]: inactive

Cn1nc(-c2c(F)cccc2Cl)nc1-c1ccc(-c2ccc(C(F)(F)F)cc2)s1
mortality at 2.5 ppm [8]: 80% | mortality [2]: inactive | mortality [3]: inactive | mortality [9]: inactive | mortality [4]: inactive | mortality [6]: inactive

Cn1nc(-c2c(F)cccc2Cl)nc1-c1sc(-c2ccc(OC(F)(F)C(F)Br)cc2)cc1Cl (configuration not stated)
LC50 [10]: < 1.6 µg/mL | mortality [11]: 70% | LC50 [12]: < 1.6 µg/mL | mortality [1]: 50% | LC50 [13]: 53.7 µg/mL (≈ 92.4 µM) | mortality [7]: 90% | mortality at 2.5 ppm [8]: 90% | LC50 [14]: 70 µg/mL (≈ 120 µM) | mortality at 5 ppm [15]: 54% | mortality at 50 ppm [16]: 90% | mortality [2]: inactive

Cn1nc(-c2c(F)cccc2Cl)nc1-c1cc(Br)c(-c2ccc(C(F)(F)F)cc2)s1
mortality [2]: inactive | mortality [3]: inactive | mortality [9]: inactive | mortality [4]: inactive | mortality [5]: inactive | mortality [6]: inactive

Cc1sc(-c2nc(-c3c(F)cccc3Cl)nn2C)c(C)c1-c1ccc(O)cc1
mortality [17]: <50% | mortality [7]: <50% | mortality [3]: inactive | mortality [9]: inactive | mortality [5]: inactive | mortality [6]: inactive

CC1(C)C(C=C(Cl)Cl)C1C(=O)OC(C#N)c1cccc(Oc2ccccc2)c1 (stereo not drawn) [ALPHA-CYPERMETHRIN]
LC50 [10]: 0.6 µg/mL (≈ 1.44 µM) | LC50 [12]: 1.6 µg/mL (≈ 3.84 µM) | LC50 [13]: 1.3 µg/mL (≈ 3.12 µM)

Cn1nc(-c2c(F)cccc2F)nc1-c1ccc(-c2ccc(OC(F)(F)F)cc2)s1
mortality [11]: 90% | mortality [7]: 90% | mortality [2]: inactive | mortality [9]: inactive | mortality [5]: inactive | mortality [6]: inactive

Cn1nc(-c2c(F)cccc2Cl)nc1-c1sc(-c2ccc(OC(F)(F)C(F)Cl)cc2)cc1Cl (configuration not stated)
LC50 [10]: < 1.6 µg/mL | LC50 [12]: < 1.6 µg/mL | mortality [1]: 60% | LC50 [13]: < 1.6 µg/mL | mortality [7]: 90% | mortality at 2.5 ppm [8]: 90% | LC50 [14]: 78 µg/mL (≈ 145 µM) | mortality at 5 ppm [15]: 72% | mortality at 50 ppm [16]: 90% | mortality [2]: inactive | mortality [3]: inactive

Cc1cc(C2=CCC(O)CC2)sc1-c1nc(-c2c(F)cccc2Cl)nn1C (configuration not stated)
mortality [17]: <50% | mortality [7]: <50% | mortality at 50 ppm [16]: < 50% | mortality [3]: inactive | mortality [9]: inactive | mortality [5]: inactive

Cn1nc(-c2c(F)cccc2F)nc1-c1sc(-c2ccc(C(F)(F)F)cc2)cc1Cl
mortality [11]: <50% | mortality [7]: 90% | mortality at 2.5 ppm [8]: 90% | mortality [2]: inactive | mortality [9]: inactive | mortality [6]: inactive

Cn1nc(-c2c(F)cccc2F)nc1-c1ccc(-c2ccc(C(C)(F)F)cc2Cl)s1
mortality [2]: inactive | mortality [3]: inactive | mortality [9]: inactive | mortality [4]: inactive | mortality [5]: inactive | mortality [6]: inactive

Cn1nc(-c2c(F)cccc2Cl)nc1-c1sc(-c2ccc(OC(F)(F)F)cc2)cc1Cl
LC90 [10]: 69.2 ppm | LC50 [10]: 4.02 µg/mL (≈ 8.23 µM) | mortality [11]: 90% | LC50 [12]: < 1.6 µg/mL | mortality [1]: 70% | LC50 [13]: 62 µg/mL (≈ 127 µM) | mortality [7]: 90% | mortality at 2.5 ppm [8]: 90% | LC50 [14]: 65 µg/mL (≈ 133 µM) | mortality at 5 ppm [15]: 80% | mortality at 50 ppm [16]: 90% | mortality [2]: inactive

O=[N+]([O-])/N=C1\NCCN1Cc1ccc(Cl)nc1 [IMIDACLOPRID]
LC50 [14]: 1.7 µg/mL (≈ 6.65 µM) | LC50 [18]: 0.05 µg/mL (≈ 0.196 µM)

Cc1ccc(-c2ccc(-c3nc(-c4c(F)cccc4Cl)nn3C)s2)cc1
mortality [17]: <50% | mortality [3]: inactive | mortality [9]: inactive | mortality [4]: inactive | mortality [5]: inactive | mortality [6]: inactive

Cc1c(-c2ccc(OC(F)(F)F)cc2)csc1-c1nc(-c2c(F)cccc2Cl)nn1C
mortality [17]: 90% | LC50 [10]: 15.8 µg/mL (≈ 33.8 µM) | mortality [11]: 90% | LC50 [12]: 21.9 µg/mL (≈ 46.8 µM) | mortality [1]: 90% | LC50 [13]: > 400 µg/mL | mortality [7]: 90% | mortality at 2.5 ppm [8]: 90% | LC50 [14]: 23.3 µg/mL (≈ 49.8 µM) | LC90 [18]: 22.2 ppm | LC50 [18]: 0.07 µg/mL (≈ 0.15 µM) | mortality at 50 ppm [16]: 90%

Cc1c(-c2ccc(OC(F)(F)C(F)Cl)cc2)csc1-c1nc(-c2c(F)cccc2Cl)nn1C (configuration not stated)
mortality [17]: 90% | LC50 [10]: < 1.56 µg/mL | mortality [11]: 70% | LC50 [12]: 1.56 µg/mL (≈ 3.02 µM) | mortality [1]: 80% | LC50 [13]: 4.38 µg/mL (≈ 8.48 µM) | mortality [7]: 90% | mortality at 2.5 ppm [8]: 90% | LC50 [14]: < 5 µg/mL | LC50 [18]: < 5 µg/mL | mortality at 50 ppm [16]: 80%

Cc1cc(C2CCC(O)CC2)sc1-c1nc(-c2c(F)cccc2Cl)nn1C (configuration not stated)
mortality [17]: 50% | mortality [7]: <50% | mortality [3]: inactive | mortality [9]: inactive | mortality [5]: inactive | mortality [6]: inactive

Cc1cc(-c2ccc(Cl)c(F)c2)sc1-c1nc(-c2c(F)cccc2Cl)nn1C
LC90 [10]: 40.3 ppm | LC50 [10]: 30.2 µg/mL (≈ 69.2 µM) | mortality [11]: 90% | LC90 [12]: 323 ppm | LC50 [12]: 65 µg/mL (≈ 149 µM) | mortality [1]: 90% | LC50 [13]: 19.4 µg/mL (≈ 44.5 µM) | mortality [7]: 90% | mortality at 2.5 ppm [8]: 90% | LC50 [14]: 89 µg/mL (≈ 204 µM) | LC90 [18]: 933 ppm | LC50 [18]: 0.923 µg/mL (≈ 2.12 µM) | mortality at 50 ppm [16]: 80% | mortality [2]: inactive

Cc1ccc(-c2sc(-c3nc(-c4c(F)cccc4Cl)nn3C)cc2Br)cc1
mortality [17]: <50% | mortality [1]: <50% | mortality [3]: inactive | mortality [4]: inactive | mortality [5]: inactive | mortality [6]: inactive

Cc1cc(-c2ccc(OC(F)(F)C(F)Br)cc2)sc1-c1nc(-c2c(F)cccc2Cl)nn1C (configuration not stated)
LC50 [10]: < 1.6 µg/mL | mortality [11]: <50% | LC50 [12]: 2.17 µg/mL (≈ 3.87 µM) | mortality [1]: 70% | LC50 [13]: 3.93 µg/mL (≈ 7.01 µM) | mortality [7]: 90% | mortality at 2.5 ppm [8]: 90% | LC50 [14]: 62 µg/mL (≈ 111 µM) | mortality at 5 ppm [15]: 89% | mortality at 50 ppm [16]: 90% | mortality [2]: inactive

Cn1nc(-c2c(F)cccc2Cl)nc1-c1ccc(-c2cccc(C(F)(F)F)c2)s1
mortality [2]: inactive | mortality [3]: inactive | mortality [9]: inactive | mortality [4]: inactive | mortality [5]: inactive | mortality [6]: inactive

Cn1nc(-c2c(F)cccc2Cl)nc1-c1ccc(-c2ccc(OC(F)(F)F)cc2)s1
mortality [17]: <50% | LC90 [10]: 27.7 ppm | LC50 [10]: 20.6 µg/mL (≈ 45.4 µM) | LC90 [12]: 59.9 ppm | LC50 [12]: 49.9 µg/mL (≈ 110 µM) | mortality [1]: 70% | LC50 [13]: 122 µg/mL (≈ 269 µM) | mortality [7]: 90% | mortality at 2.5 ppm [8]: 90% | LC50 [14]: 9.6 µg/mL (≈ 21.2 µM) | mortality at 5 ppm [15]: 47% | mortality at 50 ppm [16]: 90% | mortality [3]: inactive

Cn1nc(-c2c(F)cccc2Cl)nc1-c1sc(-c2ccc(O)cc2)cc1Cl
mortality [7]: 60% | mortality at 50 ppm [16]: < 50% | mortality [2]: inactive | mortality [3]: inactive | mortality [9]: inactive | mortality [5]: inactive

Cc1cc(-c2ccc3c(c2)OC(F)(F)O3)sc1-c1nc(-c2c(F)cccc2Cl)nn1C
mortality [17]: <50% | mortality [1]: 80% | mortality [3]: inactive | mortality [4]: inactive | mortality [5]: inactive | mortality [6]: inactive

Cn1nc(-c2c(F)cccc2Cl)nc1-c1cc(Br)c(-c2ccc(OC(F)(F)F)cc2)s1
mortality [17]: <50% | mortality [11]: 90% | mortality [7]: 90% | mortality at 2.5 ppm [8]: 90% | mortality [9]: inactive | mortality [6]: inactive

Cn1nc(-c2c(F)cccc2F)nc1-c1ccc(-c2ccc(F)c(F)c2)s1
mortality [2]: inactive | mortality [3]: inactive | mortality [9]: inactive | mortality [4]: inactive | mortality [5]: inactive | mortality [6]: inactive
